Here are results for one compound from ChEMBL document CHEMBL4038311, “An Ursolic Acid Derived Small Molecule Triggers Cancer Cell Death through Hyperstimulation of Macropinocytosis” (J Med Chem, 2017).

Data set [1] relates to HeLa. Kind of data set: Anticancer activity against human HeLa cells assessed as vacuole formation preincubated cells with 3-MA followed by compound addition measured after 24 hrs by phase contrast microscopic analysis. In kind it is functional, cell-based. A digest of the protocol: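 HeLa cells pretreated 1 h with or without 3-MA before compound or DMSO. Phase-contrast images obtained after 24 h.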

In data set [2] the test system is MCF7. Kind of data set: Anticancer activity against human MCF7 cells assessed as vacuole formation at 20 uM after 24 hrs by phase contrast microscopic analysis. The class given is functional, cell-based.
In data set [3] the test system is HeLa. Kind of data set: Induction of methuosis in human HeLa cells assessed as increase in vacuole formation preincubated cells with vacuolar-type H+-ATPase inhibitor Baf-A1 for 1 hr followed by compound addition measured after 24 hrs by phase contrast microscopic analysis. The class given is functional, cell-based. A digest of the protocol: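 HeLa cells (DMEM, 10% FBS, penicillin/streptomycin, 37 °C, 5% CO2) were given 100 nM bafilomycin A1 for 1 h before compound addition. Vacuole formation was then scored by phase-contrast imaging of live cells.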

Data set [4] relates to HeLa. Kind of data set: Induction of methuosis in human HeLa cells assessed as decrease in cell viability preincubated cells with actin inhibitor cytochalasin D for 1 hr followed by compound addition measured after 48 hrs by CCK8 assay. The class given is functional, cell-based. A general note: Formazan colour is commonly taken as a measure of viable cells.
The subject of data set [5] is MCF7. Kind of data set: Anticancer activity against human MCF7 cells assessed as cell viability after 48 hrs by CCK8 assay. In kind it is functional, cell-based. The note with it: MCF7, 48 h. A digest of the protocol:
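Seeded at 1000 cells/well in DMEM with 10% FBS at 37 °C, 5% CO2, overnight pre-incubation. Serial dilutions from a 100 mM DMSO stock gave final 0–50 µM, with 48 h exposure. CCK-8 read at 450 nm. IC50 fitted against DMSO control, given with s.d., n = 3 independent experiments.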

Data set [6] is described as follows: Cytotoxicity against HDF assessed as vacuole formation at 20 uM after 24 hrs by phase contrast microscopic analysis relative to control. The class given is cell-based. The conditions noted are these: human. A digest of the protocol: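 C2C12 or HDF cells given 20 µM or 0.1% DMSO for 24 h, then imaged live by phase-contrast microscopy.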

Activity calls are given as the source filed them. The calls are words filed in the database; no cut-off is given here.

In general, IC50 refers to the midpoint of a concentration-inhibition curve. For the compound `C[C@H]1[C@H](C)CC[C@]2(C(=O)O)CC[C@]3(C)C(=CC[C@@H]4[C@@]5(C)Cc6cnn(-c7ccc(C#N)cc7)c6C(C)(C)[C@@H]5CC[C@]43C)[C@H]12`, the outcome in data set [1] and in data set [2] was Active. Moreover, the outcome in data set [3] and in data set [4] was inactive. The IC50 in data set [5] was found to be 17.6 µM. Also, in data set [6], the Activity result is “Toxic”.
